This note sets out measurements from ChEMBL document CHEMBL4406904, “Design, synthesis and biological activity of a novel ethylenediamine derivatives as H1 receptor antagonists” (Bioorg Med Chem, 2019).

Data set [1] deals with RBL-2H3. Description: Antiallergic activity in IgE/Ag-stimulated rat RBL2H3 cells assessed as inhibition of HSA-induced beta-hexosaminidase release preincubated with compound for 30 mins and then stimulated with HSA for 15 mins followed by incubation with P-nitrophenyl-N-acetyl-beta-D-glucosaminide for 2 hrs. The class given is functional, cell-based. A digest of the protocol:
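RBL-2H3 cells (3×10⁵/mL) sensitized overnight with anti-DNP IgE at 150 ng·mL⁻¹, then washed twice in PIPES buffer pH 7.0 with glucose and 0.2% BSA. Compound applied for 30 min at 37 °C, then DNP-HSA 20 ng·mL⁻¹ for 15 min; stopped on ice. Supernatant incubated with p-nitrophenyl-N-acetyl-β-D-glucosaminide in citrate pH 4.6 for 2 h at 37 °C. Stopped with carbonate pH 10.2; A405 read. IC50 derived.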

Data set [2] has as its system RBL-2H3. Description: Antiallergic activity in rat RBL2H3 cells assessed as inhibition of C48/80-induced histamine release preincubated with compound for 30 mins followed by C48/80 stimulation for 1 hr. In kind it is functional, cell-based. Put shortly:
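RBL-2H3 cells seeded at 3×10⁵/mL and adhered overnight at 37 °C, 5% CO₂. Histamine in the supernatant derivatized with o-phthalaldehyde after HCl/NaOH addition. IC50 is the concentration halving histamine release. DMSO blank.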

Data set [3] is described as follows: Dissociation constant, pKa of the compound. The class given is physicochemical.
Data set [4] can be described thus: Lipid/water partition co-efficient, log P of the compound. The class given is physicochemical.
Data set [5] deals with RBL-2H3. Description: Antiallergic activity in rat RBL2H3 cells assessed as inhibition of C48/80-induced mast cell degranulation preincubated with compound for 30 mins and then treated with C48/80 for 1 hr by neutral red dye based method. In kind it is functional. A digest of the protocol: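 RBL-2H3 cells seeded at 3×10⁵/mL and left overnight at 37 °C, 5% CO₂ to adhere. Medium discarded and cells stained with 0.5% neutral red for 3 min. Degranulated cells counted per 100 mast cells. IC50 taken as the concentration giving half-maximal degranulation. DMSO blank.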

In data set [6] the test system is Cavia porcellus. Description: In vivo antiallergic activity in guinea pig assessed as protection against histamine-induced bronchospasm at 20 mg/kg, po by Van Arman method relative to control. The class given is functional. Put shortly: (§1)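 Male guinea pigs (220–260 g), fasted 24 h with water, six per group. Compound given orally at 20 mg·kg⁻¹ in 1% CMC-Na. Animals then exposed in a closed cage to aerosolized 0.3% histamine chloride (5 mL). Convulsion (preconvulsion) time recorded; stable beyond 10 min counted as protected. Protection % derived from mean time versus control.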

Data set [7] relates to Cavia porcellus. The data set can be described thus: In vivo antiallergic activity in histamine-induced bronchospasm guinea pig model assessed as duration of convulsions at 20 mg/kg, po by Van Arman method. The class given is functional. A digest of the protocol:
as §1

The subject of the next data set is Mus musculus. The data set can be described thus: Antiallergic activity in mouse assessed as inhibition of histamine-induced increase in capillary permeability by measuring Evans blue dye concentration at 20 mg/kg administered via gavage for 1 week followed by Evans blue dye injection immediately after subcutaneous histamine injection and measured after 15 mins by UV spectrophotometric analysis. In kind it is functional. A digest of the protocol:
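Mice (20–22 g), 10 per group, half male and half female. Compound suspension gavaged at 20 mg·kg⁻¹ for one week; model group given 0.5% CMC-Na. Backs depilated with 8% sodium sulfide the day before. Histamine phosphate 0.1% (50 μL) injected subcutaneously, with 0.5% Evans blue (25 mg·kg⁻¹) given i.v. via tail vein. Killed after 15 min. Stained skin extracted in acetone–saline for 48 h, centrifuged, OD read at 610 nm.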

Data set [8] has as its target Histamine H1 receptor (Homo sapiens) (UniProt P35367). The data set can be described thus: Binding affinity to H1 receptor (unknown origin) at 0.10 umol/L.
The nature of data set [9]: Acute toxicity in ip dosed histamine-induced bronchospasm guinea pig model. The class given is organism-based, Cavia porcellus. The note with it: in vivo.
Data set [10] relates to Cavia porcellus. Description: In vivo antiallergic activity in histamine-induced bronchospasm guinea pig model assessed as duration of convulsions at 20 mg/kg by Van Arman method.
The test system of data set [11] is Cavia porcellus. Description: In vivo antiallergic activity in guinea pig assessed as protection against histamine-induced bronchospasm at 20 mg/kg by Van Arman method relative to control.

Activity calls are given as the source filed them. The rule behind the calls is not given here.

Sequence of Histamine H1 receptor (Homo sapiens) (P35367 whole entry): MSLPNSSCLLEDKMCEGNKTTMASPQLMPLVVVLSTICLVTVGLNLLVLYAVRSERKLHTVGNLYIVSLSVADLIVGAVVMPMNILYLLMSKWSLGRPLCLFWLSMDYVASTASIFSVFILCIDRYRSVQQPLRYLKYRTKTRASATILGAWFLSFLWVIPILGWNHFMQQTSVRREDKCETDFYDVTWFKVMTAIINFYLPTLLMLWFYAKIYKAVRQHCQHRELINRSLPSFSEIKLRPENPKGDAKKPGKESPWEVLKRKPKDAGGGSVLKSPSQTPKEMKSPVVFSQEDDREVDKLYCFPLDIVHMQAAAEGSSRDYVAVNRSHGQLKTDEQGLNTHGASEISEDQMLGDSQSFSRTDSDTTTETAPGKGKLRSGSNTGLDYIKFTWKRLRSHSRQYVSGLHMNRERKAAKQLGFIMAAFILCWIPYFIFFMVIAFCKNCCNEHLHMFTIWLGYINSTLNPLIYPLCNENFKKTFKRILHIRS

On to `COc1ccc(CCN(CCN(C)C)c2ccc(Cl)cc2)cc1`, for which the figures for the IC50 with RBL-2H3 [1], in the data set on RBL-2H3 [2] and in the data set with RBL-2H3 [5] were 261 nM, 141 nM and 89.2 nM, respectively. In addition, the pKa (usually the negative logarithm of the acid dissociation constant) in [3] was determined as 9.5. Moreover, the logP (in general, the decadic logarithm of the partition coefficient of the neutral form, usually between octanol and water) in data set [4] was determined as 4.78.

With `COc1ccc(CN(CCN(C)C)c2ccc(Cl)cn2)cc1`, the IC50 – broadly, the concentration that inhibits the measured activity by half – in the data set on RBL-2H3 [1] came to 45.5 nM; in the data set on RBL-2H3 [2], 19.2 nM; with RBL-2H3 [5], 10.6 nM. In addition, the results for the Activity in the data set with Cavia porcellus [6] and in the data set on Mus musculus were 79.74% and 71.26 mg/L, respectively. Also, the Time in the data set on Cavia porcellus [7] worked out at 398.69 s. This compound registered a pKa in data set [3] of 9.5. Further, in [4], the logP stood at 3.87. In addition, in [8], the result was Active. In [9], the median lethal dose (LD50) – broadly, the dose expected to kill half of the subjects tested – is 324 mg/kg.

On to `COc1ccc(CCN(CCN(C)C)c2ccccc2)cc1`, for which the values for the IC50 in the data set with RBL-2H3 [1], with RBL-2H3 [2] and with RBL-2H3 [5] were 1030 nM, 516 nM and 306 nM, respectively. In addition, the pKa in data set [3] amounted to 9.6. The logP in [4] came out at 4.21.

In the case of `COc1ccc(CCN(CCN(C)C)c2ccc(Cl)cn2)cc1`, the IC50 in the data set with RBL-2H3 [1] was 72.1 nM; with RBL-2H3 [2], 53.1 nM; in the data set with RBL-2H3 [5], 45.3 nM. In addition, the Activity with Cavia porcellus [6] was found to be 70.22%; in the data set on Mus musculus, 55.67 mg/L. For the same compound, the Time in the data set with Cavia porcellus [7] came out at 351.1 s. The compound further yielded a pKa in data set [3] of 9.4. Also, the logP in [4] was found to be 4.16. In data set [8], the outcome was Active. The compound further registered an LD50 in data set [9] of 335 mg/kg.

In the case of `COc1ccc(CCN(CCN(C)C)c2ccccn2)cc1`, the figures for the IC50 with RBL-2H3 [1], with RBL-2H3 [2] and in the data set on RBL-2H3 [5] were 319 nM, 159 nM and 129 nM, respectively. This compound also displayed a pKa in data set [3] of 9.5. For the same compound, the log partition coefficient (logP) in data set [4] came out at 3.59.

For the compound `CN(C)CCC(c1ccc(Cl)cc1)c1ccccn1` (centres undefined) [CHLORPHENIRAMINE], the IC50 with RBL-2H3 [1] is 121 nM; with RBL-2H3 [2] it was 53.6 nM; with RBL-2H3 [5] it was 31.8 nM. Besides, in the data set with Cavia porcellus [10], the Time was 367.16 s. Moreover, the Activity with Mus musculus is on record as 56.13 mg/L; with Cavia porcellus [11], 73.43%.

For `COc1ccc(CCN2CCC(Nc3nc4ccccc4n3Cc3ccc(F)cc3)CC2)cc1` [ASTEMIZOLE], the IC50 in the data set with RBL-2H3 [1] was 156 nM; in the data set with RBL-2H3 [2], 81.9 nM; in the data set on RBL-2H3 [5], 53.3 nM.

As to `COc1ccc(CN(CCN(C)C)c2ccc(Cl)cc2)cc1`, the IC50 was determined as 71.2 nM in the data set with RBL-2H3 [1], 40.2 nM with RBL-2H3 [2] and 18.1 nM in the data set on RBL-2H3 [5]. Moreover, the figures for the Activity in the data set with Cavia porcellus [6] and in the data set with Mus musculus were 75.32% and 65.34 mg/L, respectively. Moreover, in the data set on Cavia porcellus [7], the Time turned out to be 376.58 s. In [3], the pKa was determined as 9.6. For the same compound, the logP in data set [4] is 4.47. Also, the outcome in [8] was Active. The compound further gave an LD50 in [9] of 414 mg/kg.

For the compound `COc1ccc(CN(CCN(C)C)c2ccc(C)cn2)cc1`, the IC50 in the data set with RBL-2H3 [1] is 61.2 nM; with RBL-2H3 [2], 48.6 nM; in the data set with RBL-2H3 [5] it was 28.9 nM. In addition, the Activity stood at 74.26% in the data set on Cavia porcellus [6] and 62.16 mg/L in the data set on Mus musculus. Further, the Time with Cavia porcellus [7] amounted to 371.28 s. This compound also yielded a pKa in data set [3] of 9.6. The logP in data set [4] is 3.79. Also, the result in data set [8] was Active. The compound also came in with an LD50 in data set [9] of 335 mg/kg.

`COc1ccc(CN(CCN(C)C)c2ccc(N)cc2)cc1`: the IC50 with RBL-2H3 [1] was determined as 8010 nM; in the data set on RBL-2H3 [2], 4060 nM; with RBL-2H3 [5], 2310 nM. The same compound showed a pKa in [3] of 9.8. In data set [4], the logP worked out at 3.13.

In the case of `COc1ccc(CN(CCN(C)C)c2ccc(C)cc2)cc1`, the IC50 amounted to 141 nM in the data set on RBL-2H3 [1], 89.1 nM in the data set on RBL-2H3 [2] and 55.3 nM in the data set with RBL-2H3 [5]. For the same compound, the results for the Activity in the data set with Cavia porcellus [6] and in the data set with Mus musculus were 69.62% and 53.59 mg/L, respectively. Also, in the data set on Cavia porcellus [7], the Time was 348.1 s. Also, the pKa in data set [3] was determined as 9.8. In data set [4], this compound returned a logP of 4.43. Further, the outcome in data set [8] was Active. In data set [9], this compound showed an LD50 of 401 mg/kg.

Turning to `COc1ccc(CCN(CCN(C)C)c2ccc(C)cn2)cc1`, the IC50 in the data set with RBL-2H3 [1] worked out at 211 nM; in the data set on RBL-2H3 [2], 102 nM; in the data set on RBL-2H3 [5] it was 83.9 nM. In [3], the pKa came to 9.5. In data set [4], this compound yielded a log partition coefficient (logP) of 4.06.

Turning to `COc1ccc(CCN(CCN(C)C)c2ccc(C)cc2)cc1`, the IC50 with RBL-2H3 [1] amounted to 561 nM; in the data set on RBL-2H3 [2], 289 nM; with RBL-2H3 [5], 153 nM. The compound further displayed a pKa in data set [3] of 9.7. In data set [4], this compound showed a logP of 4.68.

Consider `COc1ccc(CCN(CCN(C)C)c2ccc(N)cc2)cc1`, for which the IC50 in the data set on RBL-2H3 [1] was determined as 7960 nM; in the data set on RBL-2H3 [2], 4010 nM; with RBL-2H3 [5], 2230 nM. The pKa in data set [3] is 9.8. The compound further came in with a logP in [4] of 3.43.

Take `COc1ccc(CN(CCN(C)C)c2ccc(N)cn2)cc1`: the values for the IC50 in the data set with RBL-2H3 [1], in the data set with RBL-2H3 [2] and in the data set with RBL-2H3 [5] were 4090 nM, 2110 nM and 1340 nM, respectively. In addition, in data set [3], the pKa was 9.4. Besides, in data set [4], the logP worked out at 2.56.

`COc1ccc(CCN(CCN(C)C)c2ccc(N)cn2)cc1`: the IC50 in the data set with RBL-2H3 [1] came out at 4010 nM; with RBL-2H3 [2], 1910 nM; in the data set with RBL-2H3 [5], 1210 nM. This compound also displayed a pKa in [3] of 9.6. In addition, in [4], the logP amounted to 2.79.

As for `COc1ccc(CN(CCN(C)C)c2ccccn2)cc1` [PYRILAMINE], the results for the IC50 with RBL-2H3 [1], in the data set with RBL-2H3 [2] and in the data set with RBL-2H3 [5] were 132 nM, 92.6 nM and 81.5 nM, respectively. Also, the pKa in data set [3] amounted to 9.7. This compound also yielded a logP in data set [4] of 3.32.

As to `COc1ccc(CN(CCN(C)C)c2ccccc2)cc1`, the values for the IC50 in the data set on RBL-2H3 [1], with RBL-2H3 [2] and with RBL-2H3 [5] were 411 nM, 243 nM and 143 nM, respectively. Besides, in data set [3], the pKa worked out at 9.7. Moreover, the logP in data set [4] was found to be 3.9.
